The structures appear in SMILES notation. The source made the active and inactive calls. The rule behind the calls is not given here.

By bioavailability is commonly meant dose-corrected exposure relative to a reference, in per cent. Usually AUC stands for concentration integrated over time. Read a high AUC as more exposure. As usually defined, the clearance is the volume of plasma or blood freed of the substance per unit of time. Read a low clearance as inefficient removal. The EC50 is the concentration giving half of the maximal effect. A word on the T/C: it is the ratio of treated to control. The Cmax is the peak of the concentration-time curve. A word on the half-life: it is how long it takes for the measured level to halve.

Data set [1] in a line: Oral bioavailability in Wistar rat at 30 mg/kg by HPLC-MS/MS analysis. It counts as ADME, organism-based. The conditions noted are these: in vivo. In outline:
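Single oral gavage of BI 6727 suspended in 0.5% hydroxyethyl-cellulose (10 mL/kg) to female nude mice or male Wistar rats. EDTA plasma levels measured over time by HPLC-MS/MS with internal standard. AUC0-24 by trapezoidal rule. Parameters from noncompartmental analysis.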

A short description of data set [2]: Volume of distribution at steady state in BomTac:NMRI-Foxn1nu mouse at 35 mg/kg, iv by HPLC-MS/MS analysis. The format is ADME, organism-based. The conditions noted are these: in vivo, read-out: Vdss. The procedure, abridged: (§1)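 Female nude mice, n = 3, single i.v. dose (vehicle 0.1 N HCl diluted with 0.9% NaCl, 10 mL/kg). BI 6727 measured in EDTA plasma at several times by HPLC-MS/MS with internal standard. Parameters came from noncompartmental analysis. Terminal half-life was taken from the last two time points after i.v. dosing.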

In data set [3] the test system is NCI-H460. Description: Induction of apoptosis in human NCI-H460 cells assessed as conversion of cleaved PRAP protein to fragment at 100 nmol/L incubated for 48 hrs by westernblot analysis. It counts as functional, cell-based. In outline: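 Exponentially growing NCI-H460 cells treated with compound or DMSO control for 24 or 48 h, then harvested. Cleaved PARP fragment detected by Western blot.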

Data set [4] in a line: AUC (0 to 24 hrs) in human HCT-116 cells xenografted in BomTac:NMRI-Foxn1nu mouse at 25 mg/kg, iv administered twice a week upto 6 weeks by HPLC-MS/MS analysis. It counts as ADME, organism-based. Particulars: in vivo, 1008 h. For orientation: Xenograft models place foreign cells or tissue in a host animal.
The test system of data set [5] is HCT-116. Briefly: Antitumor activity against human HCT-116 cells xenografted in BomTac:NMRI-Foxn1nu mouse assessed as […] in tumor size at 20 mg/kg, iv administered twice a week on consecutive days. The format is functional, organism-based.
Data set [6] in a line: AUC (0 to 24 hrs) in human HCT-116 cells xenografted in BomTac:NMRI-Foxn1nu mouse at 7 mg/kg, po administered daily upto 6 weeks by HPLC-MS/MS analysis. It counts as ADME, organism-based. Particulars: in vivo, 1008 h.
Data set [7] can be described thus: Drug uptake in human HCT-116 cells xenografted in BomTac:NMRI-Foxn1nu mouse plasma at 35 mg/kg, iv measured after 168 hrs by HPLC-MS/MS analysis. The format is ADME, organism-based. The procedure, abridged: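 Female nude mice bearing s.c. HCT 116 xenografts (2 × 10⁶ cells), n = 3 per time point, given a single i.v. dose. Tumor, organs and EDTA plasma collected at 1, 8, 24, 48, 96 and 168 h. Tissue extracts and plasma analysed by HPLC-MS/MS. Tissue nmol/mg converted to nmol/L assuming density 1.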

Data set [8] in a line: Clearance in Wistar rat at 10 mg/kg, iv by HPLC-MS/MS analysis. The format is ADME, organism-based. Particulars: in vivo. The procedure, abridged: (§2)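 Male Wistar Crl:WI (Han) rats, n = 4, given a single 5-min i.v. infusion. BI 6727 measured in EDTA plasma at various times after the infusion started, by HPLC-MS/MS with internal standard. Parameters came from noncompartmental analysis. Terminal half-life was taken from the last two time points after i.v. dosing.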

The subject of data set [9] is HCT-116. Description: Antitumor activity against human HCT-116 cells xenografted in BomTac:NMRI-Foxn1nu mouse assessed as tumor regression at 15 mg/kg, iv administered twice a week on consecutive days. It counts as functional, organism-based. The procedure, abridged:
(§3)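 Female nude mice bore s.c. HCT 116 (2×10^6 cells), NCI-H460 (1×10^6 cells) or serially transplanted CXB1 tumor pieces. At ~50–100 mm³, mice were randomized into groups of 10 and dosed i.v. (0.1 N HCl/saline) or by gavage (0.5% hydroxyethyl-cellulose) at 10 mL/kg. Calipers read thrice weekly, volume = length×width²×π/6. T/C from median volumes on the last day.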

In data set [10] the test system is HCT-116. Description: Antimitotic activity against human HCT-116 cells assessed as inhibition of cell proliferation incubated for 72 hrs by Alamar blue based fluorescence spectrophotometric analysis. The format is functional. Particulars: HCT-116, 72 h. In outline:
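Cancer cell lines were cultured per supplier instructions and exposed to various inhibitor concentrations for 72 h. Growth was read as Alamar blue conversion by fluorescence. EC50 (50% growth inhibition) was extrapolated from the dose-response curve fit.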

Data set [11] in a line: AUC (0 to 24 hrs) in human HCT-116 cells xenografted in BomTac:NMRI-Foxn1nu mouse at 15 mg/kg, iv administered twice a week upto 6 weeks by HPLC-MS/MS analysis. The format is ADME, organism-based. The conditions noted are these: in vivo, 1008 h.
The test system of data set [12] is HCT-116. Briefly: Antitumor activity against human HCT-116 cells xenografted in BomTac:NMRI-Foxn1nu mouse assessed as early apoptosis at 40 mg/kg, iv 24 hrs after administration by tunel staining based immunohistochemistry analysis. It counts as functional, organism-based. In outline: (§4)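 Female nude mice bore s.c. HCT 116 tumors (~200 mm³) and received a single i.v. 40 mg/kg dose or vehicle (n=3 per group per time). Tumor, small intestine and large intestine were taken at 6, 24 and 48 h. Frozen sections were stained for pSer10 histone H3 (immunoperoxidase) or by TUNEL. Positive area was calculated as % of tumor cell area; Student's t test.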

Data set [13] deals with HCT-116. Description: Antitumor activity against human HCT-116 cells xenografted in BomTac:NMRI-Foxn1nu mouse assessed as mitotic index in large intestine at 40 mg/kg, iv. It counts as functional, organism-based. The procedure, abridged: as §4
The nature of data set [14]: AUC (0 to 24 hrs) in human HCT-116 cells xenografted in BomTac:NMRI-Foxn1nu mouse at 25 mg/kg, po administered twice a week upto 6 weeks by HPLC-MS/MS analysis. It counts as ADME, organism-based. The conditions noted are these: in vivo, 1008 h.
For data set [15], the system named is HCT-116. Briefly: Antitumor activity against human HCT-116 cells xenografted in BomTac:NMRI-Foxn1nu mouse assessed as T/C at 7 mg/kg, po administered daily upto 6 weeks relative to control. It counts as functional. In outline:
as §3

Data set [16] in a line: Oral bioavailability in dog by HPLC-MS/MS analysis. It counts as ADME, organism-based, Canis lupus familiaris. Particulars: in vivo.
A short description of data set [17]: Cmax in Wistar rat at 10 mg/kg, iv by HPLC-MS/MS analysis. The format is ADME, organism-based. Particulars: in vivo. In outline: as §2
The test system of data set [18] is NCI-H460. Description: Antitumor activity against human NCI-H460 cells xenografted in BomTac:NMRI-Foxn1nu mouse assessed as T/C at 10 mg/kg, po administered daily upto 6 weeks relative to control. It counts as functional. The procedure, abridged: as §3
Data set [19] concerns HCT-116. Description: Antitumor activity against human HCT-116 cells xenografted in BomTac:NMRI-Foxn1nu mouse assessed as tumor growth delay at 15 mg/kg, iv administered twice a week on consecutive days. It counts as functional, organism-based. Particulars: time 7.0 day. The procedure, abridged: as §3
The nature of data set [20]: Half life in BomTac:NMRI-Foxn1nu mouse at 35 mg/kg, iv by HPLC-MS/MS analysis. It counts as ADME, organism-based. The conditions noted are these: in vivo. In outline: as §1
For data set [21], the system named is HCT-116. Description: Antitumor activity against human HCT-116 cells xenografted in BomTac:NMRI-Foxn1nu mouse assessed as T/C at 20 mg/kg, iv administered once a week upto 6 weeks relative to control. The format is functional. In outline:
as §3

Data set [22] relates to NCI-H460. Briefly: Antimitotic activity against human NCI-H460 cells assessed as increase in the sub-G1 phase at 100 nmol/L incubated for 48 hrs by PI staining based flow cytometric analysis. The format is functional, cell-based. In outline:
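Log-phase NCI-H460 cells were treated with 0.1% DMSO or inhibitor (dose series for 24 h; 100 nmol/L time course at 0, 24, 48, 72 h). Cells were fixed in 80% ethanol, permeabilized with 0.25% Triton X-100 for 5 min, then given 0.1% RNase plus 10 µg/mL propidium iodide for 20 min at RT. DNA content was read by flow cytometry.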

`CC[C@@H]1C(=O)N(C)c2cnc(Nc3ccc(C(=O)N[C@H]4CC[C@H](N5CCN(CC6CC6)CC5)CC4)cc3OC)nc2N1C(C)C` [VOLASERTIB]: the bioavailability was found to be 55% in data set [1] and 53% in data set [16]. Moreover, the Vd in [2] was 7.6 L/kg. Also, the result in data set [3], in data set [5], in [9], in [12], in data set [19] and in data set [22] was Active. The AUC came to 75 µM·h in [4], 44 µM·h in data set [6], 37 µM·h in [11] and 43 µM·h in data set [14]. Also, in data set [7], the concentration at 168 h is 0.008 µM. In [8], this compound displayed a clearance of 8.9 mL/min/kg. In data set [10], the EC50 is 23 nM. In addition, the result in data set [13] was inactive. Besides, the T/C in data set [15] is listed as 3%; in [18], 6%; in data set [21] it was 9%. The same compound displayed a Cmax in data set [17] of 11.9 µM. Further, the half-life in data set [20] was 46 h.

The values are drawn from ChEMBL document CHEMBL5661977, “BI 6727, a Polo-like kinase inhibitor with improved pharmacokinetic profile and broad antitumor activity” (Clin Cancer Res, 2009).
